A short description of series [1]: Terminal half life in Sprague-Dawley rat at 1 mg/kg, iv by LC-MS/MS analysis. The note with it: in vivo, read-out: beta t1/2 (converted). In kind it is ADME, organism-based. In a few lines: (§1)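 Intravenous dose given in 5% Solutol / 5% EtOH in saline (1 mg/kg rat and dog, 0.91 mpk monkey). Plasma samples collected and analyzed by LC-MS/MS; parameters reported as mean ± SD, N=2-3.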

Series [2] in a line: AUC (0 to 24 hrs) in Sprague-Dawley rat at 3 mg/kg, po by LC-MS/MS analysis. In kind it is ADME, organism-based. Further details: time < 24 hr, dose 3 mg/kg, route oral. As to conditions: in vivo. In a few lines:
(§2)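 Sprague Dawley rats, Beagle dogs and Cynomolgus monkeys were dosed IV at 1 mg/kg (rat, dog) or 0.91 mpk (monkey) in 5% Solutol/5% EtOH in saline. Oral/nasogastric dosing was 3 mpk in 1.0% CMC/0.25% PS80/0.05% antifoam in purified water. Samples were processed to plasma and analysed by LC-MS/MS; values are mean ± SD, N=2-3.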

Series [3] is described as follows: Terminal half life in Sprague-Dawley rat at 3 mg/kg, po by LC-MS/MS analysis. The note with it: in vivo, read-out: beta t1/2 (converted). In kind it is ADME, organism-based. Put shortly: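 Oral/nasogastric dosing at 3 mpk in 1.0% CMC/0.25% PS80/0.05% antifoam in purified water. Plasma samples collected and analyzed by LC-MS/MS; parameters reported as mean ± SD, N=2-3.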

Series [4] has as its target T1, Mineralocorticoid receptor (Homo sapiens, UniProt P08235).
T1 sequence (P08235 whole entry): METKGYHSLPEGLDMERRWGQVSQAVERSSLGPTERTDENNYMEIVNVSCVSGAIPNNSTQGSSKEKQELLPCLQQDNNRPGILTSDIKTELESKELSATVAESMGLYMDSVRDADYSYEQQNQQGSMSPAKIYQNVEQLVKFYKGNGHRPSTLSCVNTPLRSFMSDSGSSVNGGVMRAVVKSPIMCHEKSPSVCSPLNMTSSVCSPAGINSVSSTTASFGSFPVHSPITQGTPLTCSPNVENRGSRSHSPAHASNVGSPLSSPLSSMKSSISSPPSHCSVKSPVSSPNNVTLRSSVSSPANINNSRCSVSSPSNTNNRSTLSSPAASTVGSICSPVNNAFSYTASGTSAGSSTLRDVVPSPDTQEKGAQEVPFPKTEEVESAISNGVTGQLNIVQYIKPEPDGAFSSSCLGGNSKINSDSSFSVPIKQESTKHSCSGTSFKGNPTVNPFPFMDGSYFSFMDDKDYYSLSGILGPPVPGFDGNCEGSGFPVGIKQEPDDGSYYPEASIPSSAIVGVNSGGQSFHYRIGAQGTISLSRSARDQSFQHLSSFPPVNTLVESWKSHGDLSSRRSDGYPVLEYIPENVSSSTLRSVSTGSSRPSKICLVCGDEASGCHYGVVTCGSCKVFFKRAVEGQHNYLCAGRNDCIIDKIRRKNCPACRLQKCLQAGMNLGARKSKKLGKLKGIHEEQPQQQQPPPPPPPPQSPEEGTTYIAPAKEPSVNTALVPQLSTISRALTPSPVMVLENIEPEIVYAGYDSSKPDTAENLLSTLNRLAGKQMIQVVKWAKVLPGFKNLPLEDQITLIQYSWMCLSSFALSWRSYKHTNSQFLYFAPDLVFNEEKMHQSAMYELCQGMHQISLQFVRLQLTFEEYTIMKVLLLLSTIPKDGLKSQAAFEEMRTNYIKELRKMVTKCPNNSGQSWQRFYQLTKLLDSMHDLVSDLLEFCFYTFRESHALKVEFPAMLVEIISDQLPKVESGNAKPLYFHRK
Kind of series: Agonist activity at mineralocorticoid receptor (unknown origin) expressed in HEK293 cells assessed as transcriptional activation. In kind it is cell-based.

Series [5] deals with Mus musculus. Kind of series: Antidyslipidemic activity in western-diet fed mouse expressing LDL-receptor (-/-) assessed as decrease in triglyceride level at 10 mg/kg qd for a week administered via gavage […]. In kind it is functional. As to conditions: po. Put shortly:
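Male LDLR null mice, six per group, were gavaged once daily for one week with compound (in situ sodium salt) or vehicle (5% Solutol, 5% EtOH, 1% wt/v CMC) at 5 mL/kg. On day 7 they were bled by cardiac puncture under CO2 anaesthesia. Serum cholesterol and triglycerides were measured enzymatically on a clinical chemistry analyser (mean ± SD, n=6). ED50 was obtained by nonlinear regression.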

Series [6] has as its system Mus musculus. Kind of series: Antidyslipidemic activity in western-diet fed mouse expressing LDL-receptor (-/-) assessed as decrease in very-low density lipoprotein level at 10 mg/kg qd for a week administered via gavage by FPLC analysis. In kind it is functional. The note with it: po. Put shortly: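 LDLR null male mice, six per group, were dosed by gavage once daily for one week (vehicle 5% Solutol, 5% EtOH, 1% wt/v CMC; 5 mL/kg). Serum was collected by cardiac puncture on day 7 under CO2 anaesthesia. Pooled serum from each treatment group was fractionated by FPLC to quantify VLDL and LDL.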

The test system of the next series is Rattus norvegicus. Kind of series: Antidyslipidemic activity in ZDF rat assessed as VLDL level at 3 mg/kg for 9 days by FPLC analysis (reference value: 35 mg/dL). In kind it is functional, Zucker.
Series [7] in a line: AUC (0 to 24 hrs) in cynomolgus monkey at 0.91 mg/kg, iv by LC-MS/MS analysis. In kind it is ADME, organism-based, Macaca fascicularis. Further details: dose 0.91 mg/kg, time < 24 hr, route intravenous. The note with it: in vivo. In a few lines: as §2
Series [8] in a line: Terminal half life in cynomolgus monkey at 0.91 mg/kg, iv by LC-MS/MS analysis. In kind it is ADME, organism-based, Macaca fascicularis. As to conditions: in vivo, read-out: beta t1/2 (converted). Put shortly:
as §1

Series [9] can be described thus: Fraction unbound in human plasma. In kind it is ADME, cell-free.
The target of the next series is T2, Glucocorticoid receptor (Homo sapiens, UniProt P04150).
T2 sequence (P04150 whole entry): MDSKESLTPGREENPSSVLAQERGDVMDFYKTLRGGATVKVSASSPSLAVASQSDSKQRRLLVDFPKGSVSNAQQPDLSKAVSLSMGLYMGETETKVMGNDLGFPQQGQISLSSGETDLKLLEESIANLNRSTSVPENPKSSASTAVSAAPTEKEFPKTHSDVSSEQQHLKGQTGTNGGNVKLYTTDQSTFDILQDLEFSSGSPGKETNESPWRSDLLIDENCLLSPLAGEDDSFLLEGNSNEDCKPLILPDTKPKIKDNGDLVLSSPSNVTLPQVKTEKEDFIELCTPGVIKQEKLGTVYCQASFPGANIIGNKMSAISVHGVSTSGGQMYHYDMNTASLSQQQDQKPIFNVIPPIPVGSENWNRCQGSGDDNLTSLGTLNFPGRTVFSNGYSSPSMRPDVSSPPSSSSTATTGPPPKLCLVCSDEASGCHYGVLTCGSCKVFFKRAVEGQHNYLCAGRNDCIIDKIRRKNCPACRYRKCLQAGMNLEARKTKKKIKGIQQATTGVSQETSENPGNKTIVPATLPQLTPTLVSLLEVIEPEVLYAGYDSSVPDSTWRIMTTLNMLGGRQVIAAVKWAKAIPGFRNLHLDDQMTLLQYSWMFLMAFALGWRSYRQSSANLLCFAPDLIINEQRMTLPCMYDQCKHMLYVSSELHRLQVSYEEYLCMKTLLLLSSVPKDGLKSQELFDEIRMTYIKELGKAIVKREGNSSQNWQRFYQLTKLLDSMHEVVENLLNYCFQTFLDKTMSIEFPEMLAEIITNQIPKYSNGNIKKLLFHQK
The series is described as follows: Agonist activity at glucocorticoid receptor (unknown origin) expressed in HEK293 cells assessed as transcriptional activation. In kind it is cell-based.

For the molecule `Cn1cc(C(=O)O)c2ccc(N3CCC(OCc4c(-c5c(Cl)cccc5Cl)noc4C4CC4)CC3)cc21` [TERN-101], the figures for the half-life in series [1], in series [3] and in series [8] were 120 min, 120 min and 300 min, respectively. Besides, the results for the AUC(0-t) at 24 h in series [2] and in series [7] were 365 ng·h/mL and 2300 ng·h/mL, respectively. The EC50 (in [4]; at Glucocorticoid receptor) was greater than 10 µM throughout. Besides, the inhibition in vivo at 10 mg/kg in the series with Mus musculus [5] was found to be 76%; with Mus musculus [6] it was 96%. Further, the Activity in the series with Rattus norvegicus was found to be 21.9 mg/dL. Besides, the fraction unbound in [9] was 0.032.

A word on the AUC(0-t): it is exposure summed from dosing to a finite time, without extrapolation to infinity. The term EC50 denotes the midpoint of the concentration-response curve. One may read the inhibition in vivo as the share of the control response that was lost under treatment. Usually fraction unbound stands for the share of the substance not bound to proteins or other matrix.

Source of the values: ChEMBL document CHEMBL3745677, “Discovery of 6-(4-{[5-Cyclopropyl-3-(2,6-dichlorophenyl)isoxazol-4-yl]methoxy}piperidin-1-yl)-1-methyl-1H-indole-3-carboxylic Acid: A Novel FXR Agonist for the Treatment of Dyslipidemia” (J Med Chem, 2015).
